In ChEMBL document CHEMBL3259637, “Synthesis and antiproliferative effect of novel 4-thiazolidinone-, pyridine- and piperazine-based conjugates on human leukemic cells” (Eur J Med Chem, 2014):
Activity calls are given as the source filed them. The rule behind the calls is not given here.

Experiments:
[1] = test system: Jurkat; experiment: Antiproliferative activity against human Jurkat cells after 48 to 72 hrs by trypan blue dye exclusion assay and MTT assay; assay type: functional, cell-based
[2] = test system: K562; experiment: Antiproliferative activity against human K562 cells after 48 to 72 hrs by trypan blue dye exclusion assay and MTT assay; assay type: functional, cell-based
[3] = Antiproliferative activity against human NALM6 cells after 48 to 72 hrs by trypan blue dye exclusion assay and MTT assay; assay type: functional, cell-based; details: NALM-6
[4] = Cell cycle arrest in human NALM6 cells assessed as change in cell cycle distribution after 48 hrs by propidium iodide staining based flow cytometry; assay type: functional; details: NALM-6
Summary of the method: (§1)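 Nalm6 cells (about 0.75 × 10⁵ cells/ml) were treated at 5, 10 and 20 µM for 48 h, with a DMSO vehicle control. Cells were PBS-washed, treated with RNase (50 µg/ml), stained with propidium iodide and analysed by flow cytometry (488 nm excitation, 560/670 emission). At least 10,000 cells per sample; subG1, G1, S and G2/M fractions scored. Two independent experiments.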

[5] = Cell cycle arrest in human NALM6 cells assessed as change in cell cycle distribution at 5 to 10 uM after 48 hrs by propidium iodide staining based flow cytometry; assay type: functional; details: NALM-6; summary of the method: as §1
[6] = Cell cycle arrest in human NALM6 cells assessed as accumulation at subG1 phase at 20 uM after 48 hrs by propidium iodide staining based flow cytometry; assay type: functional; details: NALM-6; summary of the method: as §1
[7] = Cell cycle arrest in human NALM6 cells assessed as accumulation at G2/M phase at 20 uM after 48 hrs by propidium iodide staining based flow cytometry; assay type: functional; details: NALM-6; summary of the method: as §1
[8] = test system: NALM-6; experiment: Induction of cell death in human NALM6 cells assessed as mitochondrial membrane potential depolarization after 48 hrs by JC1 staining based flow cytometry; assay type: functional
Summary of the method: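 Nalm6 cells were exposed to 5, 10 and 20 µM for 48 h, then loaded with JC-1 (0.5 µM) at 37°C for 30 min and PBS-washed. Flow cytometry used 488 nm excitation, reading emission at 530/630 and 580/610 nm on 10,000 cells. The ratio of red to green fluorescent cells was reported. 2,4-DNP was the positive control and DMSO the vehicle control.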

IC50 [1] [µM] | IC50 [2] [µM] | Structure (SMILES) | IC50 [3] [µM] | Activity [4] | Activity [5] | Activity [6] | Activity [7] | Activity [8]
61 | > 100 | COC(=O)c1ccc(C2SCC(=O)N2c2ccc(N3CCN(Cc4ccc(Cl)c(Cl)c4)CC3)cn2)c(OC)c1 (stereo not given) | > 100 |  |  |  |  | 
52.9 | 65.6 | COC(=O)c1ccc(C2SCC(=O)N2c2ccc(N3CCN(S(=O)(=O)c4ccccc4)CC3)cn2)c(OC)c1 (stereo not given) | 48.4 |  |  |  |  | 
19.3 | 15.2 | COC(=O)c1ccc(C2SCC(=O)N2c2ccc(N3CCNCC3)cn2)c(OC)c1 (stereo not given) | 9.71 | Dose-dependent effect | Active | Active | Active | Dose-dependent effect
> 100 | > 100 | COC(=O)c1ccc(C2SCC(=O)N2c2ccc(N3CCN(Cc4cccc(C)c4)CC3)cn2)c(OC)c1 (stereo not given) | 27.3 |  |  |  |  | 
45.2 | 54.5 | COC(=O)c1ccc(C2SCC(=O)N2c2ccc(N3CCN(S(=O)(=O)c4ccc(OC)cc4)CC3)cn2)c(OC)c1 (stereo not given) | 29.4 |  |  |  |  | 
0.0045 |  | CC(=O)O[C@H]1C(=O)[C@@]2(C)[C@H]([C@H](OC(=O)c3ccccc3)[C@]3(O)C[C@H](OC(=O)[C@H](O)[C@@H](NC(=O)c4ccccc4)c4ccccc4)C(C)=C1C3(C)C)[C@]1(OC(C)=O)CO[C@@H]1C[C@@H]2O [PACLITAXEL] | 0.0041 |  |  |  |  | 
> 100 | 53.5 | COC(=O)c1ccc(C2SCC(=O)N2c2ccc(N3CCN(S(=O)(=O)c4c(C)cc(C)cc4C)CC3)cn2)c(OC)c1 (stereo not given) | > 100 |  |  |  |  | 
54 | 65.2 | COC(=O)c1ccc(C2SCC(=O)N2c2ccc(N3CCN(S(=O)(=O)c4ccc([N+](=O)[O-])cc4)CC3)cn2)c(OC)c1 (stereo not given) | > 100 |  |  |  |  | 
78.3 | > 100 | COC(=O)c1ccc(C2SCC(=O)N2c2ccc(N3CCN(S(=O)(=O)c4ccc(F)cc4)CC3)cn2)c(OC)c1 (stereo not given) | > 100 |  |  |  |  | 
37.4 | 68.7 | COC(=O)c1ccc(C2SCC(=O)N2c2ccc(N3CCN(Cc4cccc([N+](=O)[O-])c4)CC3)cn2)c(OC)c1 (stereo not given) | > 100 |  |  |  |  | 
> 100 | > 100 | COC(=O)c1ccc(C2SCC(=O)N2c2ccc(N3CCN(S(=O)(=O)c4cc(Cl)ccc4Cl)CC3)cn2)c(OC)c1 (stereo not given) | 27.4 |  |  |  |  | 
41 | > 100 | COC(=O)c1ccc(C2SCC(=O)N2c2ccc(N3CCN(Cc4cc(OC)c(OC)c(OC)c4)CC3)cn2)c(OC)c1 (stereo not given) | > 100 |  |  |  |  | 
